Source: ChEMBL document CHEMBL1914351, “Design, synthesis and biological evaluation of 3-substituted 2,5-dimethyl-N-(3-(1H-tetrazol-5-yl)phenyl)pyrroles as novel potential HIV-1 gp41 inhibitors” (Bioorg Med Chem, 2011)

Assays:
[1] = Inhibition of HIV1 gp41 assessed as gp41-six-helix bundle formation after 30 mins by sandwich ELISA; parameters: species or system Human immunodeficiency virus 1
In short: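 N36 peptide (2 µM) preincubated with graded compound concentrations at 37 °C for 30 min, then C34 (2 µM) added for another 30 min at 37 °C. Mixture captured on plates coated with anti-6-HB rabbit IgG (10 µg/mL); detected with mAb NC-1, biotinylated anti-mouse IgG, SA-HRP, TMB; A450. Percent inhibition calculated; triplicate.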

[2] = system: Human immunodeficiency virus 1; assay: Antiviral activity against HIV1 3B infected in human MT2 cells assessed as inhibition of p24 production after 4 days by ELISA; assay type: functional, organism-based
[3] = Cytotoxicity against human MT2 cells after 4 days using XTT assay; assay type: cell-based
In short: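 MT-2 cells (5×10^5/mL) mixed with equal volume of graded compound concentrations, 37 °C for 4 days; XTT (1 mg/mL) containing 0.02 µM PMS added, A450 read after 4 h. CC50 calculated by CalcuSyn; triplicate, mean ± SD.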

[4] = Selectivity index, ratio of CC50 for human MT2 cells to EC50 for HIV1 3B; assay type: toxicity, cell-based; settings: read-out: Ratio CC50/EC50
In short: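 Ratio CC50/EC50, CC50 from XTT cytotoxicity in MT-2 cells over 4 days and EC50 from p24 inhibition in HIV-1 IIIB-infected MT-2 cells at day 4.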

[5] = Human immunodeficiency virus 1, 3B, MT2, 96 h, read-out: EC50

IC50 [1] | EC50 [2, 5] [µM] | IC50 ([1]; read-out: IC50) [µM] | EC50 ([2]; mt2) | SMILES | CC50 at 96 h [3] [µM] | selectivity ratio [4]
Not Active | 6.8 |  |  | Cc1cc(/C=C2\SC(=S)N(c3cccc(C(F)(F)F)c3)C2=O)c(C)n1-c1cccc(-c2nnn[nH]2)c1 | 15.8 | 2.3
 | 6.3 | 7.7 |  | Cc1cc(/C=C2\SC(=S)N(c3cccc(O)c3)C2=O)c(C)n1-c1cccc(-c2nnn[nH]2)c1 | 35.6 | 5.7
 |  | 58.7 |  | O=C(O)c1cc(-n2cccc2)ccc1Cl |  | 
 | 51.6 | 22.6 |  | COc1ccc(N2C(=O)N/C(=C\c3cc(C)n(-c4cccc(-c5nnn[nH]5)c4)c3C)C2=O)cc1 | 101 | 2
 | 2.2 | 4.6 |  | Cc1cc(/C=C2\SC(=S)N(c3ccc(Br)cc3)C2=O)c(C)n1-c1cccc(-c2nnn[nH]2)c1 | 46.8 | 21
 | 17.2 | 12.1 |  | CCOC(=O)C(=Cc1cc(C)n(-c2cccc(-c3nnn[nH]3)c2)c1C)C(=O)OCC | 77.4 | 4.5
 | 47.9 | 9.2 |  | COc1ccc(N2C(=O)/C(=C/c3cc(C)n(-c4cccc(-c5nnn[nH]5)c4)c3C)SC2=S)cc1 | 87 | 1.8
Not Active | 18 |  |  | CCOC(=O)/C(C#N)=C/c1cc(C)n(-c2cccc(-c3nnn[nH]3)c2)c1C | 76.8 | 4.3
 |  | 25.6 |  | Cc1ccc(C)n1-c1cccc(-c2nnn[nH]2)c1 |  | 32
 | 4.1 | 28.1 |  | Cc1cc(/C=C2\SC(=S)N(CCc3ccccc3)C2=O)c(C)n1-c1cccc(-c2nnn[nH]2)c1 | 45.7 | 11
 | 12.3 | 12.7 |  | Cc1cc(/C=C2\SC(=S)N(Cc3ccccc3)C2=O)c(C)n1-c1cccc(-c2nnn[nH]2)c1 | 150 | 12
 | 3.2 | 4.4 |  | Cc1cc(/C=C2\SC(=S)N(c3ccccc3)C2=O)c(C)n1-c1cccc(-c2nnn[nH]2)c1 | 61 | 19
 | 48.9 | 41.6 |  | Cc1cc(/C=C2\NC(=O)N(c3cccc(C(F)(F)F)c3)C2=O)c(C)n1-c1cccc(-c2nnn[nH]2)c1 | 76.5 | 1.6
Not Active | 29.3 |  |  | Cc1cc(/C=C/[N+](=O)[O-])c(C)n1-c1cccc(-c2nnn[nH]2)c1 | 78.8 | 2.7
 | 23.9 | 3.2 |  | Cc1cc(/C=C2\SC(=S)N(c3cccc([N+](=O)[O-])c3)C2=O)c(C)n1-c1cccc(-c2nnn[nH]2)c1 | 77 | 3.2
 | 6 | 3.1 |  | COc1cccc(N2C(=O)/C(=C/c3cc(C)n(-c4cccc(-c5nnn[nH]5)c4)c3C)SC2=S)c1 | 40.6 | 6.8
Not Active |  |  | Not Active | Cc1cc(C=C(C#N)C#N)c(C)n1-c1cccc(-c2nnn[nH]2)c1 | > 400 | 
Not Active | 9.8 |  |  | Cc1cc(/C=C2\SC(=S)N(c3cccc(Br)c3)C2=O)c(C)n1-c1cccc(-c2nnn[nH]2)c1 | 22.6 | 2.3
 | 13.1 | 2.7 |  | Cc1cc(/C=C2\SC(=S)N(c3ccc(C(F)(F)F)cc3)C2=O)c(C)n1-c1cccc(-c2nnn[nH]2)c1 | 27.1 | 2.1
 | 25.7 | 20.6 |  | Cc1cc(/C=C2\SC(=S)N(c3ccc(O)cc3)C2=O)c(C)n1-c1cccc(-c2nnn[nH]2)c1 | 45.6 | 1.8
